The values below come from ChEMBL document CHEMBL1149171, “Development of orally bioavailable bicyclic pyrazolones as inhibitors of tumor necrosis factor-alpha production” (J Med Chem, 2004).

Converted amounts (≈) assume the structure as drawn. A value given as a limit tells only on which side of the number the result lay.

Data set [1] can be described thus: Solubility was determined. It counts as ADME, Rattus norvegicus. The method in brief:
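Shake-flask method in 50 mM phosphate buffer, pH 7.4, ionic strength 0.15 M, with 24 h equilibration. Supernatant was centrifuged and filtered, diluted with acetonitrile, and quantified by UV-vis against calibration standards in 1:1 acetonitrile/buffer.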

Data set [2] can be described thus: Metabolism was measured as percent loss at 4 hr in rat hepatocytes. Conditions: read-out: Metabolism. It counts as ADME, Hepatocyte. The essentials: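 Plated Sprague-Dawley rat hepatocytes on matrigel at 37 °C, 0.25 µM compound, in triplicate. Samples taken at 0, 2 and 4 h and pooled across compounds after incubation, with internal standard added. Analysis by reverse-phase HPLC/MS/MS. Analyte/internal-standard area ratio at 4 h divided by the 0 h ratio gives percent loss.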

A short description of data set [3]: Oral bioavailability in rat. Format: ADME, organism-based. Conditions: in vivo.
In data set [4] the target is Glycogen synthase kinase-3 beta (Homo sapiens) (UniProt P49841). Put plainly: Inhibition of Glycogen synthase kinase-3 beta at 1 uM. The arrangement: scale not given: the % may be the effect or the level left. The essentials:
(§1)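 Kinase selectivity panel. Each kinase tested with compound at 1 µM and ATP at its K_m, in triplicate. Activity is given as a percentage of control incubations; SD typically 10%.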

For data set [5], the target named is Mitogen-activated protein kinase 8 (Homo sapiens) (UniProt P45983). Briefly: Inhibition of c-Jun N-terminal kinase 1-alpha 1 at 1 uM. Further details: scale not given: the % may be the effect or the level left. The method in brief:
as §1

Data set [6] deals with Mitogen-activated protein kinase 9 (Homo sapiens) (UniProt P45984). Briefly: Inhibition of c-Jun N-terminal kinase 2-alpha 2 at 1 uM. The arrangement: scale not given: the % may be the effect or the level left. The essentials: as §1
Sequence of Mitogen-activated protein kinase 9 (Homo sapiens) (P45984 whole entry, looked up): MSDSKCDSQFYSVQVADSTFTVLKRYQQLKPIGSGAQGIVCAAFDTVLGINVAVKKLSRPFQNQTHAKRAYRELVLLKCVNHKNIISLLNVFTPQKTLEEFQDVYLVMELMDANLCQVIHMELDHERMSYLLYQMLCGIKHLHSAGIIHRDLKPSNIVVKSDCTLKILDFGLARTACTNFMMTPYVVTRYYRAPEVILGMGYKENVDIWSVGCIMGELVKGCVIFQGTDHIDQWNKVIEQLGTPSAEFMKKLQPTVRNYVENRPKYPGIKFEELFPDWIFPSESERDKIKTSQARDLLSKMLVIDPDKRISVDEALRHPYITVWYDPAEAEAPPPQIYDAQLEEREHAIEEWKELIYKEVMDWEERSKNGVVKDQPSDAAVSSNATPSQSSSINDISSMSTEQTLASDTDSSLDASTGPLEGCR
The target of the next data set is MAP kinase p38 (Homo sapiens, UniProt O15264+Q15759+Q16539+P53778). Briefly: Inhibition of human Mitogen-activated protein kinase p38. Format: protein assay.
Data set [7] has as its target MAP kinase-activated protein kinase 2 (Homo sapiens) (UniProt P49137). Briefly: Inhibition of MAPKAP-K2 kinase at 1 uM. Further details: scale not given: the % may be the effect or the level left. The essentials: as §1
Data set [8] deals with Cyclin-dependent kinase 1/cyclin B (Homo sapiens) (UniProt P06493+P14635+Q8WWL7+O95067). Put plainly: Inhibition of Cyclin-dependent kinase 1-cyclin B at 1 uM. It counts as protein-complex assay. The arrangement: scale not given: the % may be the effect or the level left. The method in brief: as §1
For data set [9], the target named is Mitogen-activated protein kinase 3 (Homo sapiens) (UniProt P27361). Briefly: Inhibition of Mitogen-activated protein kinase 3 at 1 uM. The arrangement: scale not given: the % may be the effect or the level left. The method in brief:
as §1

The target of data set [10] is Mitogen-activated protein kinase 10 (Homo sapiens) (UniProt P53779). Briefly: Inhibition of c-Jun N-terminal kinase 3 at 1 uM. Further details: scale not given: the % may be the effect or the level left. The method in brief: as §1
Sequence of Mitogen-activated protein kinase 10 (Homo sapiens) (P53779 whole entry): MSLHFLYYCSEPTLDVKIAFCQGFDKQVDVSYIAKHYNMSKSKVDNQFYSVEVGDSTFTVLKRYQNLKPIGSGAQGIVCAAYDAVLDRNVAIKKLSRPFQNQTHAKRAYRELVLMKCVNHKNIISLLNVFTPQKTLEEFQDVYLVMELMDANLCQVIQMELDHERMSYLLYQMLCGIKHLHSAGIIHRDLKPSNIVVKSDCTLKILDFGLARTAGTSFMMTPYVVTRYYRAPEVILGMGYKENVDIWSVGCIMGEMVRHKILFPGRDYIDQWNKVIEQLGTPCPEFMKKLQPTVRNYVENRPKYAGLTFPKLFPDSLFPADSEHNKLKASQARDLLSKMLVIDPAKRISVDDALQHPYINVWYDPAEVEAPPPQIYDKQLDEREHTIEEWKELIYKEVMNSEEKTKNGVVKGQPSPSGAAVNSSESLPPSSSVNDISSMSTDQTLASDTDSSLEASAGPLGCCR
For data set [11], the target named is RAF proto-oncogene serine/threonine-protein kinase (Homo sapiens) (UniProt P04049). Briefly: Inhibition of RAF proto-oncogene serine/threonine-protein kinase at 1 uM. The arrangement: scale not given: the % may be the effect or the level left. The method in brief: as §1
Sequence of RAF proto-oncogene serine/threonine-protein kinase (Homo sapiens) (P04049 whole entry): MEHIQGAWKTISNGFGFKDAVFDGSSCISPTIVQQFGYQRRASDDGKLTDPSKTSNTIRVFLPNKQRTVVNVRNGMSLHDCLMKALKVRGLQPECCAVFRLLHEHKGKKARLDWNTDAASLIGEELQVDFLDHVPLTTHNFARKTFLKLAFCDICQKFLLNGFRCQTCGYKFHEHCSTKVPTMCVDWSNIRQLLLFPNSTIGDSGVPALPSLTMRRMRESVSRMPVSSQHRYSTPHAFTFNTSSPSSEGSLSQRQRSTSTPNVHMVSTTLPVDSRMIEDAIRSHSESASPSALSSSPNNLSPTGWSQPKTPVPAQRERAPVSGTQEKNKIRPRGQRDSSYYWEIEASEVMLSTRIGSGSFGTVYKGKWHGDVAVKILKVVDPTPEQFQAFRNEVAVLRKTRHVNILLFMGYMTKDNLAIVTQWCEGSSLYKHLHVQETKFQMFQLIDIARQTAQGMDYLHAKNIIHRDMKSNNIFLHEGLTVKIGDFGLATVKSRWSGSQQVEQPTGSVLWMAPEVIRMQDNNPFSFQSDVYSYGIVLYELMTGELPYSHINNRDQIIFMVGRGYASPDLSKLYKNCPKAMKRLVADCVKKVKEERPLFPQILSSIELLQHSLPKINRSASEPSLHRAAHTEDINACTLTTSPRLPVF
Data set [12] has as its target Cyclin-dependent kinase 2/cyclin A (Homo sapiens) (UniProt P24941+P20248+P78396). Briefly: Inhibition of Cyclin-dependent kinase 2-cyclin A at 1 uM. Format: protein-complex assay. The arrangement: scale not given: the % may be the effect or the level left. The essentials:
as §1

In data set [13] the target is RAC-alpha serine/threonine-protein kinase (Homo sapiens) (UniProt P31749). Briefly: Inhibition of Protein kinase B alpha (Akt) at 1 uM. The arrangement: scale not given: the % may be the effect or the level left. The method in brief:
as §1

For data set [14], the target named is Tyrosine-protein kinase Lck (Homo sapiens) (UniProt P06239). Briefly: Inhibition of p56 Lck tyrosine kinase at 1 uM. The arrangement: scale not given: the % may be the effect or the level left. The essentials: as §1
Sequence of Tyrosine-protein kinase Lck (Homo sapiens) (P06239 2-509 limits assumed): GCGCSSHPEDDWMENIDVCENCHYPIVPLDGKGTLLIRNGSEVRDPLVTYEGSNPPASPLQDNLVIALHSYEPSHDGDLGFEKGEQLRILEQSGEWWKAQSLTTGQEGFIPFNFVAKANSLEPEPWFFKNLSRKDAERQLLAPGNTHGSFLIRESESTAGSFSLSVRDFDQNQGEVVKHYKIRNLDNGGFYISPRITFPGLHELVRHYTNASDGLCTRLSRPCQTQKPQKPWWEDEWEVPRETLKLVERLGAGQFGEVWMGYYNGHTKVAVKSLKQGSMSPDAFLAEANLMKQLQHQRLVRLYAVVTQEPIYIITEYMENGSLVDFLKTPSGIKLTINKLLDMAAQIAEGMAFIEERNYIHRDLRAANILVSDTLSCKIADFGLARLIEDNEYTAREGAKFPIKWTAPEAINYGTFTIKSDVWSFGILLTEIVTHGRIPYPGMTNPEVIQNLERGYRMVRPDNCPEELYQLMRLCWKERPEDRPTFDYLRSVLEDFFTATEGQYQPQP
Data set [15] deals with Dual specificity mitogen-activated protein kinase kinase 1 (MEK1, MAP2K1) (Homo sapiens) (UniProt Q02750). Briefly: Inhibition of Dual specificity mitogen activated protein kinase kinase 1 at 1 uM. The arrangement: scale not given: the % may be the effect or the level left.
Sequence of Dual specificity mitogen-activated protein kinase kinase 1 (MEK1, MAP2K1) (Homo sapiens) (Q02750 whole entry, looked up): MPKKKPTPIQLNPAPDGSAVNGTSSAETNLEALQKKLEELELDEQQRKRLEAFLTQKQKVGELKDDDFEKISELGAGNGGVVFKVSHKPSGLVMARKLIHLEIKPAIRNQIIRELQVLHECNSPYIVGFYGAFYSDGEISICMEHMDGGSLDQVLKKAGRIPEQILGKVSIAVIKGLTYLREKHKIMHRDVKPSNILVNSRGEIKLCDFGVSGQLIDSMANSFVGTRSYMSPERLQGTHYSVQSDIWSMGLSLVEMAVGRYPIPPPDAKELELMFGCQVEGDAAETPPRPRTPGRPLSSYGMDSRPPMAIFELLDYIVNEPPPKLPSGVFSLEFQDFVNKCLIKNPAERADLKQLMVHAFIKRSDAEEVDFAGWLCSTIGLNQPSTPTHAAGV
Data set [16] has as its target T1, Dual specificity mitogen-activated protein kinase kinase 4 (Homo sapiens) (UniProt P45985).
T1 sequence (whole entry): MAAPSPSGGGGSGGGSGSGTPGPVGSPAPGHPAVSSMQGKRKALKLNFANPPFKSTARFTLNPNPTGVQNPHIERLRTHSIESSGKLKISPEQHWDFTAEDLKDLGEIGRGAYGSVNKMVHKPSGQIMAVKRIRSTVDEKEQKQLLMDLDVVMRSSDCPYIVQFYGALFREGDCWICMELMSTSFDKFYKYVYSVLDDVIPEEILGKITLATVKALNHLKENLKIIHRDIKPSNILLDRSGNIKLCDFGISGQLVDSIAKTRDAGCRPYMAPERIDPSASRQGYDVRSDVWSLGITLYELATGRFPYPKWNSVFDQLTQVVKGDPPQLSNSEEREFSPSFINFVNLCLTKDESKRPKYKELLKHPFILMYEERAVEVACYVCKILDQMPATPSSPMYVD
Briefly: Inhibition of MKK4/SKK1 kinase at 1 uM. The arrangement: scale not given: the % may be the effect or the level left. The method in brief:
as §1

Data set [17] has as its target Mitogen-activated protein kinase 1 (Homo sapiens) (UniProt P28482). Put plainly: Inhibition of ERK2/MAPK2 kinase at 1 uM. The arrangement: scale not given: the % may be the effect or the level left. The essentials:
as §1

A short description of data set [18]: Inhibition of MAPK1/IKKB kinase at 1 uM. Further details: scale not given: the % may be the effect or the level left. The essentials: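 Kinase panel, tested at 1 µM compound with ATP at its K_m, in triplicate. Activity is expressed as a percentage of that in control incubations.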
Data set [19] concerns the target Mitogen-activated protein kinase 3 (Homo sapiens) (UniProt P27361). Briefly: Inhibition of Mitogen-activated protein kinase 3 kinase at 1 uM. Further details: scale not given: the % may be the effect or the level left. The essentials:
as §1

Sequence of Glycogen synthase kinase-3 beta (Homo sapiens) (P49841 whole entry, looked up): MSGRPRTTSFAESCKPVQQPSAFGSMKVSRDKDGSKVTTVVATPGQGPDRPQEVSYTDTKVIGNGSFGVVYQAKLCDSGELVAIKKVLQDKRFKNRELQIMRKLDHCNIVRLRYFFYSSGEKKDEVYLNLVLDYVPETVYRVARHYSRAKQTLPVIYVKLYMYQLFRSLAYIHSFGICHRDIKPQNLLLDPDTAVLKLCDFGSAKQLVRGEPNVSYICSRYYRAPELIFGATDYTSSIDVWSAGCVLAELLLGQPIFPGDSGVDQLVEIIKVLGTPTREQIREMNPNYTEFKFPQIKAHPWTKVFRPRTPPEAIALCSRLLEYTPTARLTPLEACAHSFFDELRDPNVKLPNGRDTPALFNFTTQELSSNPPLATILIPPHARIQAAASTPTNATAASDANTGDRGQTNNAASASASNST
Sequence of MAP kinase-activated protein kinase 2 (Homo sapiens) (P49137 whole entry, looked up): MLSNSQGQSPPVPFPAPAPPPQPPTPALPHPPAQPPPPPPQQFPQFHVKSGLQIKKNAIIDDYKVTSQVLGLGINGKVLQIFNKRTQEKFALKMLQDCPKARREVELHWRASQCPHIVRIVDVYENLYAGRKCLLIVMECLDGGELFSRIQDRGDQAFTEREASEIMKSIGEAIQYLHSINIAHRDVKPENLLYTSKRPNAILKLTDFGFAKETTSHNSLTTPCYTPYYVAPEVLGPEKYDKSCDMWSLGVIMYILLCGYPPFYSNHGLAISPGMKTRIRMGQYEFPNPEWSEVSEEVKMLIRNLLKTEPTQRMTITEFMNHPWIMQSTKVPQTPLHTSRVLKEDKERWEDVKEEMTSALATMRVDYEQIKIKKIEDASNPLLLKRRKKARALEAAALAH
Sequence of Mitogen-activated protein kinase 8 (Homo sapiens) (P45983 whole entry): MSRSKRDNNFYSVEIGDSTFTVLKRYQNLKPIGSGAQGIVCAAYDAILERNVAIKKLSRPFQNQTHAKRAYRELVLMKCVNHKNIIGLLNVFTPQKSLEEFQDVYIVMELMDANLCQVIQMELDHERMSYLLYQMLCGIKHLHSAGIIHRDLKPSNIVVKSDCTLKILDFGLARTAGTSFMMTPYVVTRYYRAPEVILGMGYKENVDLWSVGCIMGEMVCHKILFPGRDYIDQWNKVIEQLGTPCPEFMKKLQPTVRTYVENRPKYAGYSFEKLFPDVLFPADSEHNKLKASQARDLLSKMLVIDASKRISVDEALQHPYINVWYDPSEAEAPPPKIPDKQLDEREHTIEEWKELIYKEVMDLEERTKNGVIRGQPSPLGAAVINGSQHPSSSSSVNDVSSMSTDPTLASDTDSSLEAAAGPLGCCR
Sequence of Mitogen-activated protein kinase 3 (Homo sapiens) (P27361 whole entry): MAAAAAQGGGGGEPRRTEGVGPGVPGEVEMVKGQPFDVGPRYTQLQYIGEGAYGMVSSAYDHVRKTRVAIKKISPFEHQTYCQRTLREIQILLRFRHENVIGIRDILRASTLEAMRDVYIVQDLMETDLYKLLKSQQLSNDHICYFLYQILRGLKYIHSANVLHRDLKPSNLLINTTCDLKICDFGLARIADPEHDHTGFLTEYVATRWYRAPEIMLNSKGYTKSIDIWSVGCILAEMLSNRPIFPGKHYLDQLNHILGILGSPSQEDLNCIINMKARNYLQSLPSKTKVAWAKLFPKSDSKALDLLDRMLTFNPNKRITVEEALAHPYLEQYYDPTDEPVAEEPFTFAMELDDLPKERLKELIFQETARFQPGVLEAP
Sequence of RAC-alpha serine/threonine-protein kinase (Homo sapiens) (P31749 whole entry): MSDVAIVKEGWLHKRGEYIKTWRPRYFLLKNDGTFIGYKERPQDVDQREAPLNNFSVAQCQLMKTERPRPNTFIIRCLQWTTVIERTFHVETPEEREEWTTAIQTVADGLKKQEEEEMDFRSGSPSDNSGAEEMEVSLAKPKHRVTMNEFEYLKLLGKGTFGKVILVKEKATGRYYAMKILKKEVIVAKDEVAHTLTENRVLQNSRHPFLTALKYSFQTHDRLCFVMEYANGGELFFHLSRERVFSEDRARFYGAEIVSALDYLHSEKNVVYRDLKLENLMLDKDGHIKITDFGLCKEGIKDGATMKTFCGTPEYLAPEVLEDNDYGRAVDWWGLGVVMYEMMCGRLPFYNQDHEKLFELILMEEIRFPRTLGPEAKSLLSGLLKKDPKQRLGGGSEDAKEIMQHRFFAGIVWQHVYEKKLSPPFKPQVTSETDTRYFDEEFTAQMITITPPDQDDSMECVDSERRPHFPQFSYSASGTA
Sequence of Mitogen-activated protein kinase 1 (Homo sapiens) (P28482 whole entry): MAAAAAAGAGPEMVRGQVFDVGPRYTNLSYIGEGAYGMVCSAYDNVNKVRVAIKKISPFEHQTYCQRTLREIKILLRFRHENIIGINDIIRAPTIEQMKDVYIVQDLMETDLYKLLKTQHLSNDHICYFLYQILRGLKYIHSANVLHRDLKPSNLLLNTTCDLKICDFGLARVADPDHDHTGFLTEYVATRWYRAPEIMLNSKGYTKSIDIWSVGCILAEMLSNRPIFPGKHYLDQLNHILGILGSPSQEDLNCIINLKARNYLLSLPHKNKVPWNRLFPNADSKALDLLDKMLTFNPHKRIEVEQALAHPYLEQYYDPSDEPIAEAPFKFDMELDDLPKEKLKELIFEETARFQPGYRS

`CC[C@H](C)Nc1nccc(-c2c(-c3ccc(F)cc3)c(=O)n3n2CCC3)n1`: the concentration in solution in data set [1] (solubility) came to 460 µg/mL (≈ 1250 µM). Also, the metabolised at 4 h in data set [2] came out at 60%. Besides, the bioavailability in data set [3] was 10%.

With `C[C@H](Nc1nccc(-c2c(-c3ccc(F)cc3)c(=O)n3n2CCC3)n1)c1ccccc1`, the Activity in data set [4] was determined as 101%; in data set [5], 52%; in data set [6] it was 8%; in data set [7] it was 91%; in data set [8] it was 95%; in data set [9] it was 82%. Moreover, the Activity in data set [10] turned out to be 4%; in [11] it was 61%; in [12], 117%; in data set [13] it was 98%; in data set [14], 161%; in data set [15] it was 99%. Besides, the Activity in data set [16] came to 166%; in [17], 80%. Also, at MAP kinase p38, the IC50 came out at 8 nM. Further, the solubility in data set [1] is 200 µg/mL (≈ 481 µM). In data set [2], the metabolised at 4 h was 50%. In data set [3], this molecule registered a bioavailability of 29%.

As for `C[C@H](Nc1nccc(-c2c(-c3ccc(F)cc3)c(=O)n3n2CCC3)n1)C(C)(C)O`, the Activity in data set [18] is 111%; in data set [4], 99%; in [5], 105%; in data set [6], 73%; in data set [7], 112%; in data set [8], 99%. Moreover, the Activity in data set [10] was 36%; in [11], 91%; in data set [12] it was 101%; in data set [13], 119%; in data set [14] it was 141%; in data set [19] it was 9%. Also, the Activity turned out to be 95% in [15], 117% in data set [16] and 108% in data set [17]. The IC50 against MAP kinase p38 was 54 nM. In data set [1], this molecule gave a solubility of 1850 µg/mL (≈ 4650 µM). The metabolised at 4 h in [2] is 29%. For the same molecule, the bioavailability in [3] is 25%.

On to `COC[C@H](C)Nc1nccc(-c2c(-c3ccc(F)cc3)c(=O)n3n2CCC3)n1`, for which the Activity is 72% in [4]; 65% in [5]; 8% in data set [6]; 113% in data set [7]; 96% in [8]; 5% in data set [10]. Besides, the Activity in data set [11] worked out at 55%; in [12] it was 108%; in [13] it was 89%; in data set [19], 96%; in data set [15], 102%; in [16] it was 90%. The molecule also displayed an Activity in [17] of 98%. At MAP kinase p38, the IC50 was determined as 27 nM. Further, the solubility in data set [1] worked out at 840 µg/mL (≈ 2190 µM). The metabolised at 4 h in data set [2] is less than 5%. In [3], this molecule had a bioavailability of 63%.

In [1], `O=c1c(-c2ccc(F)cc2)c(-c2ccnc(NCc3ccccc3)n2)n2n1CCC2` returned a solubility of 100 µg/mL (≈ 249 µM). In data set [2], the metabolised at 4 h came out at 46%. This molecule also came in with a bioavailability in [3] of 18%.
